The subject of experiment [1] is Candida albicans. As to the kind of experiment: Antifungal activity against Candida albicans 44506 assessed as inhibition of U-14C-leucine incorporation into TCA precipitable material after 1 hr. The experiment is classed as functional, organism-based. As to conditions: Candida albicans, 44506, 1 h. The gist of the method:
(§1)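 Candida grown overnight in YNBG to mid-log phase, washed with saline, and resuspended in YNB lacking the precursor under study. Compound preincubated 30 min at 37°. 14C-labelled acetate, adenine, glucose or leucine (per line) then added, with incorporation followed 60 min (linear). Stopped with ice-cold TCA, 5% final. IC50 is the concentration giving 50% inhibition versus control.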

Experiment [2] concerns Candida albicans. Kind of experiment: Antifungal activity against Candida albicans 44506 assessed as inhibition of U-14C-glucose incorporation into TCA precipitable material after 1 hr. The experiment is classed as functional, organism-based. As to conditions: Candida albicans, 44506, 1 h. The gist of the method:
as §1

The test system of experiment [3] is Candida albicans. As to the kind of experiment: Antifungal activity against Candida albicans 44506 assessed as inhibition of U-14C-adenine incorporation into TCA precipitable material after 1 hr. The experiment is classed as functional, organism-based. As to conditions: Candida albicans, 44506, 1 h. A digest of the protocol: as §1
Experiment [4] concerns Candida albicans. As to the kind of experiment: Antifungal activity against Candida albicans 44506 assessed as inhibition of U-14C-acetate incorporation into TCA precipitable material after 1 hr. As to conditions: Candida albicans, 44506, 1 h. It is filed as functional, organism-based. The gist of the method: as §1
Experiment [5] concerns Candida albicans. Kind of experiment: Antifungal activity against Candida albicans 44506 in Sabouraud dextrose broth after 18 to 24 hrs by twofold broth dilution method. It is filed as functional. A digest of the protocol:
(§2)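 Inoculum 10^3 cells/ml, incubated 18–24 h at 37°. MIC read visually as the lowest concentration with complete growth inhibition. Average of triplicates.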
On the technique in general: Dilution methods test growth across graded concentrations, often in twofold steps.

Experiment [6] relates to Candida albicans. As to the kind of experiment: Antifungal activity against Candida albicans 44506 in RPMI-1640 medium after 18 to 24 hrs by twofold broth dilution method. The experiment is classed as functional. A digest of the protocol:
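Twofold broth microdilution in RPMI-1640 (pH 7.2, unbuffered), inoculum 10^3 cells/ml. Incubated 18–24 h at 37° under 5% CO2. MIC read visually as the lowest concentration giving complete growth inhibition. Average of triplicates.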

Another experiment has as its system Sporothrix schenckii. As to the kind of experiment: Antifungal activity against Sporothrix schenckii 14284 after 18 to 24 hrs by twofold broth dilution method. It is filed as functional.
A further experiment relates to Pseudomonas aeruginosa. Kind of experiment: Antibacterial activity against Pseudomonas aeruginosa 27853 after 18 to 24 hrs by twofold broth dilution method. It is filed as functional, organism-based. The gist of the method: (§3)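 Twofold serial dilutions in Mueller-Hinton broth supplemented with Mg2+ and Ca2+. Inoculum 10^3 cells/ml, with cell density counted by hemocytometer. Incubated 18–24 h at 37°. MIC is the lowest concentration giving complete visual inhibition of growth. Triplicate determinations, reported as the average.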

Experiment [7] has as its system Candida albicans. Kind of experiment: Antifungal activity against Candida albicans 44506 in YNBG medium after 7 days in pH 7 buffer by agar dilution method. It is filed as functional. As to conditions: Candida albicans, 44506, 168 h.
The test system of experiment [8] is Candida albicans. Kind of experiment: Antifungal activity against Candida albicans 44506 in RPMI-1640 medium after 24 to 48 hrs. The experiment is classed as functional. A digest of the protocol:
(§4)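 MFC taken from the broth MIC plates: wells resuspended, and 1 µl streaked onto Sabouraud dextrose agar (Candida) or Emmon's SDA (Cryptococcus). Scored after 24–48 h at 37°. MFC is the lowest concentration killing 99% of the inoculum. Average of triplicates.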

Experiment [9] concerns Trichophyton mentagrophytes. Kind of experiment: Antifungal activity against Trichophyton mentagrophytes 9533 after 18 to 24 hrs by twofold broth dilution method. It is filed as functional.
A further experiment deals with Bacillus subtilis. As to the kind of experiment: Antibacterial activity against Bacillus subtilis 6633 after 18 to 24 hrs by twofold broth dilution method. The experiment is classed as functional. A digest of the protocol: as §3
Experiment [10] has as its system Candida albicans. Kind of experiment: Antifungal activity against Candida albicans 44506 in YNBG medium after 7 days in pH 8 buffer by agar dilution method. It is filed as functional. As to conditions: Candida albicans, 44506, 168 h.
Another experiment deals with Epidermophyton floccosum. As to the kind of experiment: Antifungal activity against Epidermophyton floccosum 25066 after 18 to 24 hrs by twofold broth dilution method. It is filed as functional.
Experiment [11] concerns Candida albicans. Kind of experiment: Antifungal activity against Candida albicans 44506 in RPMI-1640 medium of pH 7.2 after 7 days by agar dilution method. Particulars: Candida albicans, 44506, 168 h. It is filed as functional. On the technique in general: In agar dilution, organisms are placed on agar that contains the substance at set levels.
Another experiment relates to Trichosporon beigelii. As to the kind of experiment: Antifungal activity against Trichosporon beigelii 28592 after 18 to 24 hrs by twofold broth dilution method. It is filed as functional.
The test system of experiment [12] is Candida albicans. As to the kind of experiment: Antifungal activity against Candida albicans 44506 in YNBG medium after 18 to 24 hrs by twofold broth dilution method. It is filed as functional. A digest of the protocol: as §2
Experiment [13] relates to Candida albicans. As to the kind of experiment: Antifungal activity against Candida albicans 44506 in RPMI-1640 medium after 7 days in pH 5 buffer by agar dilution method. As to conditions: Candida albicans, 44506, 168 h. It is filed as functional.
The subject of experiment [14] is Candida albicans. Kind of experiment: Antifungal activity against Candida albicans 44506 in Sabouraud dextrose broth after 24 to 48 hrs. It is filed as functional. The gist of the method: as §4
Experiment [15] relates to Scopulariopsis brevicaulis. Kind of experiment: Antifungal activity against Scopulariopsis brevicaulis 36840 after 18 to 24 hrs by twofold broth dilution method. It is filed as functional.
For the next experiment, the system named is Nannizzia gypsea. As to the kind of experiment: Antifungal activity against Microsporum gypseum 42960 after 18 to 24 hrs by twofold broth dilution method. The experiment is classed as functional.
Experiment [16] has as its system Cryptococcus neoformans. Kind of experiment: Antifungal activity against Cryptococcus neoformans 32045 after 24 to 48 hrs. It is filed as functional. A digest of the protocol:
as §4

In experiment [17] the test system is Candida albicans. Kind of experiment: Antifungal activity against Candida albicans 44506 in RPMI-1640 medium after 7 days in pH 4 buffer by agar dilution method. It is filed as functional. Particulars: Candida albicans, 44506, 168 h.
Experiment [18] relates to Candida albicans. Kind of experiment: Antifungal activity against Candida albicans 44506 in YNBG medium after 7 days in pH 4 buffer by agar dilution method. It is filed as functional. Particulars: Candida albicans, 44506, 168 h.
In experiment [19] the test system is Cryptococcus neoformans. As to the kind of experiment: Antifungal activity against Cryptococcus neoformans 32045 after 48 hrs by twofold broth dilution method. The experiment is classed as functional. As to conditions: Cryptococcus neoformans, 32045, 48 h. A digest of the protocol:
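Broth microdilution with twofold compound dilutions and an inoculum of 10^3 cells/ml. Incubated 48 h at 37°. MIC is the visually read lowest concentration completely inhibiting growth. Triplicate average.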

Experiment [20] has as its system Candida albicans. As to the kind of experiment: Antifungal activity against Candida albicans 44506 in YNBG medium of pH 5.4 after 7 days by agar dilution method. The experiment is classed as functional. As to conditions: Candida albicans, 44506, 168 h.
Experiment [21] concerns Candida albicans. As to the kind of experiment: Antifungal activity against Candida albicans 44506 in RPMI-1640 medium after 7 days in pH 7 buffer by agar dilution method. The experiment is classed as functional. As to conditions: Candida albicans, 44506, 168 h.
Experiment [22] relates to Candida albicans. Kind of experiment: Antifungal activity against Candida albicans 44506 in RPMI-1640 medium after 7 days in pH 6 buffer by agar dilution method. The experiment is classed as functional. Particulars: Candida albicans, 44506, 168 h.
The test system of experiment [23] is Candida albicans. Kind of experiment: Antifungal activity against Candida albicans 44506 in RPMI-1640 medium after 7 days in pH 8 buffer by agar dilution method. The experiment is classed as functional. Particulars: Candida albicans, 44506, 168 h.
The test system of experiment [24] is Candida albicans. As to the kind of experiment: Antifungal activity against Candida albicans 44506 in YNBG medium after 7 days in pH 5 buffer by agar dilution method. The experiment is classed as functional. As to conditions: Candida albicans, 44506, 168 h.
The subject of another experiment is Escherichia coli. Kind of experiment: Antibacterial activity against Escherichia coli HBOI 001 after 18 to 24 hrs by twofold broth dilution method. It is filed as functional, organism-based. The gist of the method:
as §3

For experiment [25], the system named is Candida albicans. As to the kind of experiment: Antifungal activity against Candida albicans 44506 in YNBG medium after 7 days in pH 6 buffer by agar dilution method. The experiment is classed as functional. As to conditions: Candida albicans, 44506, 168 h.

The text below walks through data of ChEMBL document CHEMBL1150059, “Antifungal activity of meridine, a natural product from the marine sponge Corticium sp” (J Nat Prod, 1992).

Values after ≈ are worked out from the molar mass of the structure shown. Active and inactive are the calls of the source.

With `CN(CC[C@H](N)CC(=O)N[C@H]1C=C[C@H](n2ccc(N)nc2=O)O[C@@H]1C(=O)O)C(=N)N` [BLASTICIDIN_S], the IC50 was 6 µg/mL (≈ 14.2 µM) in the experiment with Candida albicans [1], above 100 µg/mL in the experiment on Candida albicans [2], above 100 µg/mL in the experiment with Candida albicans [3] and above 100 µg/mL with Candida albicans [4].

Turning to `Nc1nc(=O)[nH]cc1F` [FLUCYTOSINE], the IC50 was above 100 µg/mL in the experiment on Candida albicans [1], above 100 µg/mL in the experiment with Candida albicans [2], 6 µg/mL (≈ 46.5 µM) in the experiment with Candida albicans [3] and above 100 µg/mL with Candida albicans [4].

Consider `CC(=O)N1CCN(c2ccc(OCC3COC(Cn4ccnc4)(c4ccc(Cl)cc4Cl)O3)cc2)CC1` (centres undefined) [KETOCONAZOLE], for which the figures for the MIC against Candida albicans [5] and against Candida albicans [6] were 0.062 µg/mL (≈ 0.117 µM) and 0.008 µg/mL (≈ 0.0151 µM), respectively.

As to `O=C1c2nccc(O)c2-c2nc3ccccc3c3ccnc1c23` [MERIDINE], the minimal inhibitory concentration (MIC) is above 25 µg/mL in the experiment on Sporothrix schenckii; 1.2 µg/mL (≈ 4.01 µM) against Candida albicans [7]; 6.2 µg/mL (≈ 20.7 µM) in [9]; 3.1 µg/mL (≈ 10.4 µM) in the experiment on Bacillus subtilis; 1.2 µg/mL (≈ 4.01 µM) against Candida albicans [10]; 1.6 µg/mL (≈ 5.35 µM) in the experiment on Epidermophyton floccosum. Moreover, the MIC was 0.31 µg/mL (≈ 1.04 µM) in the experiment with Candida albicans [11]; above 25 µg/mL against Trichosporon beigelii; 2.5 µg/mL (≈ 8.35 µM) in the experiment with Candida albicans [12]; 0.62 µg/mL (≈ 2.07 µM) against Candida albicans [13]; above 25 µg/mL in experiment [15]; 25 µg/mL (≈ 83.5 µM) with Nannizzia gypsea. Further, the MIC with Candida albicans [17] turned out to be 0.62 µg/mL (≈ 2.07 µM); against Candida albicans [18] it was 2.5 µg/mL (≈ 8.35 µM); in the experiment on Cryptococcus neoformans [19], 0.8 µg/mL (≈ 2.67 µM); against Candida albicans [20] it was 2.5 µg/mL (≈ 8.35 µM); against Candida albicans [21], 0.31 µg/mL (≈ 1.04 µM); in the experiment on Candida albicans [5], 3.1 µg/mL (≈ 10.4 µM). For the same molecule, the MIC in the experiment on Candida albicans [22] was 0.31 µg/mL (≈ 1.04 µM); with Candida albicans [23], 0.31 µg/mL (≈ 1.04 µM); against Candida albicans [6], 0.2 µg/mL (≈ 0.668 µM); against Candida albicans [24], 2.5 µg/mL (≈ 8.35 µM); in the experiment on Candida albicans [25], 1.2 µg/mL (≈ 4.01 µM). Also, the result in the experiment on Pseudomonas aeruginosa and with Escherichia coli was inactive. In addition, the MFC in the experiment on Candida albicans [8] came out at 0.2 µg/mL (≈ 0.668 µM); against Candida albicans [14] it was 3.1 µg/mL (≈ 10.4 µM); in the experiment with Cryptococcus neoformans [16] it was 6.2 µg/mL (≈ 20.7 µM). Besides, the IC50 is 50 µg/mL (≈ 167 µM) in the experiment on Candida albicans [1], above 100 µg/mL in the experiment on Candida albicans [2], 1 µg/mL (≈ 3.34 µM) in the experiment with Candida albicans [3] and above 100 µg/mL in the experiment with Candida albicans [4].

`Clc1ccc(COC(Cn2ccnc2)c2ccc(Cl)cc2Cl)c(Cl)c1` (centres undefined) [MICONAZOLE]: the MIC with Candida albicans [5] is 25 µg/mL (≈ 60.1 µM); against Candida albicans [6], 0.03 µg/mL (≈ 0.0721 µM).

What is called IC50 is the midpoint of a concentration-inhibition curve. One may read the MIC as the lowest concentration that inhibits growth of the organism. Broadly, the MFC is the smallest concentration meeting the test's criterion for killing the fungus. Read a low MFC as more potent killing.
